Experimental data taken from ChEMBL document CHEMBL2390886, “Guaifenesin derivatives promote neurite outgrowth and protect diabetic mice from neuropathy” (J Med Chem, 2013).
The source made the active and inactive calls. The rule behind the calls is not given here.

Legend:
DRG neuron [1] = assay: Neuroprotective activity in Sprague-Dawley rat DRG neurons assessed as enhancement of neurite outgrowth at 0.01 to 1 uM after 24 hrs by confocal microscopic analysis; assay type: functional
Outline: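 DRG from adult male Sprague-Dawley rats dissociated; neurons cultured in defined Hams medium. Test agent incubated 24 h, then DIC images captured by confocal microscopy. Total neurite length per neuron measured morphometrically with a Weibel grid as crosspoints per cell, relative to control neurons of the same preparation. Mean ± SEM of 6 replicate cultures; one-way ANOVA with Tukey's post hoc test.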

[2] = Metabolic stability in human liver microsomes assessed as compound remaining at 2 uM after 1 hr by LC-MS/MS analysis; assay type: ADME, Microsome; details: read-out: Stability
Outline: (§1)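 2 μM compound incubated with mouse or human liver microsomes plus excess NADPH at 37 °C in a shaking water bath for 0 and 60 min (n = 6). Quenched with 2 volumes acetonitrile, centrifuged, supernatant diluted 1:1 with water, analysed by LC−MS/MS as % remaining. Propranolol control.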

[3] = Permeability of the compound after 5 hrs by PAMPA; assay type: ADME; details: read-out: permeability
Outline: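 Precoated PAMPA plate warmed to room temperature. Donor: 25 μM compound in 5% DMSO/PBS; acceptor: 5% DMSO/PBS. Incubated 5 h at 25 °C in water bath. Donor and acceptor samples quantified by LC−MS/MS against calibration standards; mass retention also determined. Propranolol control.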

[4] = Metabolic stability in mouse liver microsomes assessed as compound remaining at 2 uM after 1 hr by LC-MS/MS analysis; assay type: ADME, Microsome; details: read-out: Stability; outline: as §1
DRG neuron [5] = assay: Neuroprotective activity in Sprague-Dawley rat DRG neurons assessed as enhancement of neurite outgrowth up to 1 uM after 24 hrs by confocal microscopic analysis; assay type: functional
Outline: (§2)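 Dissociated DRG neurons from adult male Sprague−Dawley rats cultured in defined medium with compound for 24 h. DIC images by confocal microscopy. Total neurite length per cell scored with Weibel-grid morphometry as intersects per cell, compared with control neurons of the same preparation. n = 6 replicate cultures; mean ± SEM; one-way ANOVA with Tukey's test.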

[6] = Cmax in C57BL/6J mouse at 10 mg/kg, po by LC-MS/MS analysis; assay type: ADME, organism-based; set-up: dose 10 mg/kg, route oral; details: in vivo
Outline: (§3)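 Single oral dose […] given to control and STZ-diabetic mice; plasma analysed by LC−MS/MS. Samples vortexed 2 min, centrifuged, organic layer dried under N2 at room temperature and reconstituted in 0.2% TFA in MeOH/water 20:80. Standards 20–100 000 nM in water; internal standard response variable, not used for quantification.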

[7] = Tmax in streptozotocin-induced C57BL/6J mouse diabetic neuropathy model at 10 mg/kg, po by LC-MS/MS analysis; assay type: ADME, organism-based; set-up: dose 10 mg/kg, route oral; details: in vivo; outline: as §3
DRG neuron [8] = assay: Neuroprotective activity in Sprague-Dawley rat DRG neurons assessed as enhancement of neurite outgrowth at 0.01 uM after 24 hrs by confocal microscopic analysis; assay type: functional; outline: as §2
[9] = AUC (0 to t) in C57BL/6J mouse at 10 mg/kg, po by LC-MS/MS analysis; assay type: ADME, organism-based; set-up: dose 10 mg/kg, route oral; details: plasma; outline: as §3
Mus musculus [10] = assay: Antidiabetic activity in streptozotocin-induced C57BL/6J mouse diabetic neuropathy model assessed as effect on weight loss at 1 to 10 mg/kg/day, po administered 6 days per week for 4 weeks; assay type: functional, organism-based
Outline: (§4)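 Type 1 diabetes induced in fasted mice by ip STZ 90 mg/kg in sterile citrate buffer on 2 consecutive days, confirmed 4 days later and at study end by tail-prick blood glucose (reflectance meter). Compound or vehicle (water) by oral gavage 6 days/week from diabetes onset for 4 weeks. Body weight, glucose, and sciatic MNCV recorded. MNCV taken at 37 °C under isoflurane, stimulating at sciatic notch and Achilles tendon (5 V, 0.05 ms square wave), recording in ipsilateral paw interosseus muscles. n = 10−12/group; mean ± SEM; one-way ANOVA with Dunnett's test.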

Mus musculus [11] = assay: Neuroprotective activity in streptozotocin-induced C57BL/6J mouse diabetic neuropathy model assessed as prevention of motor neuron conduction velocity slowing at 1 to 10 mg/kg/day, po administered 6 days per week for 4 weeks; assay type: functional, organism-based; outline: as §4
Mus musculus [12] = assay: Antidiabetic activity in streptozotocin-induced C57BL/6J mouse diabetic neuropathy model assessed as effect on hyperglycemia at 1 to 10 mg/kg/day, po administered 6 days per week for 4 weeks; assay type: functional, organism-based; outline: as §4
[13] = AUC (0 to t) in streptozotocin-induced C57BL/6J mouse diabetic neuropathy model at 10 mg/kg, po by LC-MS/MS analysis; assay type: ADME, organism-based; set-up: dose 10 mg/kg, route oral; details: in vivo; outline: as §3
[14] = Cmax in streptozotocin-induced C57BL/6J mouse diabetic neuropathy model at 10 mg/kg, po by LC-MS/MS analysis; assay type: ADME, organism-based; set-up: dose 10 mg/kg, route oral; details: in vivo; outline: as §3
[15] = Tmax in C57BL/6J mouse at 10 mg/kg, po by LC-MS/MS analysis; assay type: ADME, organism-based; set-up: dose 10 mg/kg, route oral; details: in vivo; outline: as §3
Mus musculus [16] = assay: Neuroprotective activity in streptozotocin-induced C57BL/6J mouse diabetic neuropathy model assessed as prevention of motor neuron conduction velocity slowing at 10 to 100 mg/kg/day, po administered 6 days per week for 4 weeks; assay type: functional, organism-based; outline: as §4
Mus musculus [17] = assay: Antidiabetic activity in streptozotocin-induced C57BL/6J mouse diabetic neuropathy model assessed as effect on weight loss at 10 to 100 mg/kg/day, po administered 6 days per week for 4 weeks; assay type: functional, organism-based; outline: as §4
DRG neuron [18] = assay: Neuroprotective activity in Sprague-Dawley rat DRG neurons assessed as enhancement of neurite outgrowth at >10 nM after 24 hrs by confocal microscopic analysis; assay type: functional; outline: as §2
Mus musculus [19] = assay: Toxicity in C57BL/6J mouse assessed as unusual behavior at 10 to 100 mg/kg/day, po administered 6 days per week for 4 weeks; assay type: organism-based; set-up: route oral; details: in vivo
Mus musculus [20] = assay: Antidiabetic activity in streptozotocin-induced C57BL/6J mouse diabetic neuropathy model assessed as effect on hyperglycemia at 10 to 100 mg/kg/day, po administered 6 days per week for 4 weeks; assay type: functional, organism-based; outline: as §4
DRG neuron [21] = assay: Neuroprotective activity in Sprague-Dawley rat DRG neurons assessed as sprouting of neurites at 1 uM after 24 hrs by confocal microscopic analysis; assay type: functional; outline: as §2
Mus musculus [22] = assay: Toxicity in C57BL/6J mouse sciatic nerve assessed as motor neuron conduction velocity at 10 to 100 mg/kg/day, po administered 6 days per week for 4 weeks (reference value: 35.6 +/- 1.1 m/s); assay type: organism-based; set-up: route oral; details: in vivo
Mus musculus [23] = assay: Toxicity in C57BL/6J mouse assessed as change in body weight at 10 to 100 mg/kg/day, po administered 6 days per week for 4 weeks (reference value: 26.7 +/- 0.4 g); assay type: organism-based; set-up: route oral; details: in vivo

COc1ccccc1OC[C@@H](O)CF
Activity (DRG neuron [1]): inactive

COc1ccccc1OC[C@@H](O)CO
remaining at 1 h, 2 µM [2]: 94.8%
Activity (DRG neuron [1]): inactive
Papp at 5 h [3]: 8.2 ×10⁻⁶ cm/s
remaining at 1 h, 2 µM [4]: 92.9%

COc1ccccc1NCC(O)CO (racemic)
Activity (DRG neuron [5]): inactive

COc1ccccc1OC[C@H](O)CO
Cmax [6]: 440 nM
remaining at 1 h, 2 µM [2]: 97.4%
Tmax [7]: 10 min
Activity (DRG neuron [8]): Active
AUC(0-t) [9]: 0.737 µM·h
Papp at 5 h [3]: 6.3 ×10⁻⁶ cm/s
Activity (Mus musculus [10]): inactive
Activity (Mus musculus [11]): Active
remaining at 1 h, 2 µM [4]: 92.4%
Activity (Mus musculus [12]): inactive
AUC(0-t) [13]: 0.746 µM·h
Cmax [14]: 0.741 µM
Tmax [15]: 10 min

CCc1ccccc1OCC(O)CO (stereo not given)
Activity (DRG neuron [1]): inactive

Cc1ccccc1OCC(O)CO (racemic)
Activity (DRG neuron [1]): Active

COc1ccccc1OCC(O)CO (racemic) [GUAIFENESIN]
Activity (Mus musculus [16]): Active
Activity (Mus musculus [17]): inactive
Cmax [6]: 5280 nM
Tmax [7]: 4.98 min
AUC(0-t) [9]: 2.73 µM·h
Activity (DRG neuron [18]): Active
Activity (Mus musculus [19]): Non-toxic
Activity (Mus musculus [20]): inactive
Activity (DRG neuron [21]): Active
AUC(0-t) [13]: 1.91 µM·h
Activity (Mus musculus [22]): 35.1 meter/s
Cmax [14]: 5.27 µM
Activity (Mus musculus [23]): 27.1 g
Tmax [15]: 4.98 min
